From ChEMBL document CHEMBL1139384, “First Cdc7 kinase inhibitors: pyrrolopyridinones as potent and orally active antitumor agents. 2. Lead discovery” (J Med Chem, 2009)
The source made the active and inactive calls. The calls are words filed in the database; no cut-off is given here.

Experiments:
[1] = biological target: Inhibitor of nuclear factor kappa-B kinase subunit epsilon (Homo sapiens, UniProt Q14164); assay: Inhibition of IKKi
[2] = biological target: Hepatocyte growth factor receptor (Homo sapiens, UniProt P08581); assay: Inhibition of MET
Hepatocyte growth factor receptor, sequence (P08581 whole entry): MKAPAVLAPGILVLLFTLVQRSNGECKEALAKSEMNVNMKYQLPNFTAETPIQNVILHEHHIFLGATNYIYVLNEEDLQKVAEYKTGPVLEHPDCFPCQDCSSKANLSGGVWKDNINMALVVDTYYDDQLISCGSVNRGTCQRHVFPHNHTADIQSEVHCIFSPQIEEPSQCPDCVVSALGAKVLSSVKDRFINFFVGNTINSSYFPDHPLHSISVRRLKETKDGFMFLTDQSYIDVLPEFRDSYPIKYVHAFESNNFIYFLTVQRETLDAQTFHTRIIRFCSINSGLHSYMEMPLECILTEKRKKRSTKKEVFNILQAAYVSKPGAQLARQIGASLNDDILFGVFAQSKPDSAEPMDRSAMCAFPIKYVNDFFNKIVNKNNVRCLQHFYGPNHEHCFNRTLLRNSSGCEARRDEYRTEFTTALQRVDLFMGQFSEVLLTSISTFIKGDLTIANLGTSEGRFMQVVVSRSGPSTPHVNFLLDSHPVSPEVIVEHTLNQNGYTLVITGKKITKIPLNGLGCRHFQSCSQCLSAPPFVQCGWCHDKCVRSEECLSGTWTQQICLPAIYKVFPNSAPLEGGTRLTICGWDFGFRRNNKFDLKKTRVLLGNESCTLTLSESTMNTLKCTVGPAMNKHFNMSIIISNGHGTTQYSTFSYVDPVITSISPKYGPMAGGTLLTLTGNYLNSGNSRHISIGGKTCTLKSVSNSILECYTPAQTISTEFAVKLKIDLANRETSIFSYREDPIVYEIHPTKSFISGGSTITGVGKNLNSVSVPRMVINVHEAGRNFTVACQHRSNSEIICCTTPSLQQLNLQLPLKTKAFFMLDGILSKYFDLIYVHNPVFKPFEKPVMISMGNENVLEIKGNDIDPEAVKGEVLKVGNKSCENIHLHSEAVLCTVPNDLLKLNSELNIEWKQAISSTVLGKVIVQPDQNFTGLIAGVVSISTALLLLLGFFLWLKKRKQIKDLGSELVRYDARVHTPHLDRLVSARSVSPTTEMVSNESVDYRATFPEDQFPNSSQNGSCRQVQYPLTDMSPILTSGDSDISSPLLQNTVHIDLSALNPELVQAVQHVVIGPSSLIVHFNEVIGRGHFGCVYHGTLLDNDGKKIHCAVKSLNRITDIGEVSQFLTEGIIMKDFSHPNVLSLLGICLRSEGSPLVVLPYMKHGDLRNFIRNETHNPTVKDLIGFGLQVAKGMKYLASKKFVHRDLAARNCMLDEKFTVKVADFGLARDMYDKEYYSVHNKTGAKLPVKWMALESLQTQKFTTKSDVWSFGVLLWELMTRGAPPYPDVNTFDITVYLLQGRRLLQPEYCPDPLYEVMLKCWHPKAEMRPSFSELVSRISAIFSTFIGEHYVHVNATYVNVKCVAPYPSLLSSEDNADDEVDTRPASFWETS

[3] = biological target: Serine/threonine-protein kinase PAK 4 (Homo sapiens, UniProt O96013); assay: Inhibition of PAK4
Serine/threonine-protein kinase PAK 4, sequence (O96013 whole entry): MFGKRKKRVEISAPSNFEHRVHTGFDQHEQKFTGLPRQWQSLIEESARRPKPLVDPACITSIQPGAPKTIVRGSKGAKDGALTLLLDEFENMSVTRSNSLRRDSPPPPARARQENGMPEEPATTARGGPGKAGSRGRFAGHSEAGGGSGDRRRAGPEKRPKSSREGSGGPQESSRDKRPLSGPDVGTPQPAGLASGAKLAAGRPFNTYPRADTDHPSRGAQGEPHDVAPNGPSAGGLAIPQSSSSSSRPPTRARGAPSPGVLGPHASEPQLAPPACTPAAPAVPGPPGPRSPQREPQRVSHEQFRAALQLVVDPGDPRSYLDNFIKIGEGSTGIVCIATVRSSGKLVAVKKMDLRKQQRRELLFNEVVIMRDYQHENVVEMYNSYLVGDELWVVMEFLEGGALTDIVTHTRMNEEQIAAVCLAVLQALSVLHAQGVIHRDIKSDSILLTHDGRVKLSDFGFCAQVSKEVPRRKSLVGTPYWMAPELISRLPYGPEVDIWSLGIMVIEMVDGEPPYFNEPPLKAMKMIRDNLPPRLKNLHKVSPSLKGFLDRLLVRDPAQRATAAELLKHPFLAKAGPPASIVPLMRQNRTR

[4] = Metabolic stability in human hepatocytes expressing CYP3A4 assessed as drug remaining after 1 hr; format: ADME, cell-based, Hepatocyte; conditions: read-out: Stability
[5] = Cmax in nu/nu mouse at 10 mg/kg, iv administered as single dose; format: ADME, organism-based; set-up: dose 10 mg/kg, route intravenous; conditions: in vivo
In short: (§1)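 Single iv or oral dose in 5% dextrose to overnight-fasted animals. Nu/Nu mice: males, 3 per route, saphenous bleeds to 24 h. Han-Wistar rats: males, 3 per route, jugular bleeds to 24 h. Beagle dogs: 2 per sex, iv and po crossover 2 weeks apart, jugular bleeds to 48 h. Plasma by LC/MS/MS; noncompartmental parameters, AUC by linear trapezoid with extrapolation.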

[6] = Half life in nu/nu mouse at 10 mg/kg, po administered as single dose; format: ADME, organism-based; set-up: dose 10 mg/kg, route oral; conditions: in vivo; in short: as §1
Rattus norvegicus [7] = assay: AUC (0 to infinity) in Wistar rat at 10 mg/kg, iv administered as single dose; format: ADME, organism-based, Plasma; set-up: time infinity, dose 10 mg/kg, route intravenous; conditions: in vivo; in short: as §1
[8] = Renal clearance in Beagle dog at 5 mg/kg, iv administered as single dose; format: ADME, organism-based, Canis lupus familiaris, Kidney; set-up: dose 5 mg/kg, route intravenous; conditions: in vivo, read-out: CL_renal (converted)
In short: (§2)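 Overnight-fasted Beagle dogs, 2 per sex, in a crossover design: 5 mg/kg iv and 10 mg/kg po, two weeks apart, in 5% dextrose. Jugular blood was drawn up to 48 h, and urine was collected over 0–8, 8–24 and 24–48 h. Samples were assayed by LC/MS/MS and analysed noncompartmentally.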

[9] = Volume of distribution at steady state in Beagle dog at 5 mg/kg, iv administered as single dose; format: ADME, organism-based, Canis lupus familiaris; set-up: dose 5 mg/kg, route intravenous; conditions: in vivo, read-out: Vdss; in short: as §2
[10] = Tmax in Beagle dog at 10 mg/kg, po administered as single dose; format: ADME, organism-based, Canis lupus familiaris; set-up: dose 10 mg/kg, route oral; conditions: in vivo; in short: as §2
[11] = Oral bioavailability in Beagle dog at 10 mg/kg administered as single dose; format: ADME, organism-based, Canis lupus familiaris; conditions: in vivo; in short: as §2
MCF7 = assay: Antiproliferative activity against human MCF7 cells after 72 hrs by luciferase based assay; format: functional, cell-based; conditions: MCF7, 72 h
COLO 205 = assay: Antiproliferative activity against human COLO205 cells after 72 hrs by luciferase based assay; format: functional, cell-based; conditions: COLO 205, 72 h
HT-29 = assay: Antiproliferative activity against human HT-29 cells after 72 hrs by luciferase based assay; format: functional, cell-based; conditions: HT-29, 72 h
In short: (§3)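 Cells seeded at 2500–5000/well in complete medium (RPMI1640, McCoy's or DMEM with 10% FCS, by line); compound added after 24 h, 72 h at 37 °C, 5% CO2.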

[12] = Antiproliferative activity against human SW403 cells after 72 hrs by luciferase based assay; format: functional, cell-based; conditions: SW-403, 72 h; in short: as §3
SW48 = assay: Antiproliferative activity against human SW48 cells after 72 hrs by luciferase based assay; format: functional, cell-based; conditions: SW48, 72 h; in short: as §3
HeLa = assay: Inhibition of DNA synthesis in human HeLa cells at 3 uM assessed as bromodeoxyuridine incorporation after 24 hrs; format: functional; set-up: scale not given: the % may be the effect or the level left
In short: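 Logarithmically growing HeLa cells exposed to 3 µM for set times, labelled with 50 µM BrdU, fixed in 70% ethanol. DNA content by propidium iodide with RNase A, 30 min at 37 °C; BrdU by FITC anti-BrdU after 2N HCl denaturation; percent positive cells by FACS.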

[13] = biological target: T1, Cell division cycle 7-related protein kinase (Homo sapiens, UniProt O00311); assay: Inhibition of human Cdc7 in human A2780 cells assessed as inhibition of Ser40 phosphorylation of Mcm2 protein at 3 uM up to 24 hrs; format: cell-based
T1 sequence (O00311 whole entry, looked up): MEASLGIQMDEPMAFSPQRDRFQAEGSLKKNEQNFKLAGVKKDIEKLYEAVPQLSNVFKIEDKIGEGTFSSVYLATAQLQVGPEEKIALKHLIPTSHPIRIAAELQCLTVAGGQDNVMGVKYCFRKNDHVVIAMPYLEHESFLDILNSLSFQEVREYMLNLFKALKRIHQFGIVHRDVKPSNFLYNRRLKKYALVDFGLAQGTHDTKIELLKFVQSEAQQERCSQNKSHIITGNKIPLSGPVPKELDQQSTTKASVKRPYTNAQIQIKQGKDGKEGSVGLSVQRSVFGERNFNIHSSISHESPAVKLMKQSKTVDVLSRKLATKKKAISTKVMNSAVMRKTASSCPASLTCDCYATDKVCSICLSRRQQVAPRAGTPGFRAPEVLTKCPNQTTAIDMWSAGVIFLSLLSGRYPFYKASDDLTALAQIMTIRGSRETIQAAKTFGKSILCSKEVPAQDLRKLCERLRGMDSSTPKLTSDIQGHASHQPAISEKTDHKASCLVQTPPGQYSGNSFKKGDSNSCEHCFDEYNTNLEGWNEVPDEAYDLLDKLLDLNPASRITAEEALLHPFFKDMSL
In short: (§4)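 Time course in A2780 cells held at 3 µM for up to 24 h. Extracts were made in 50 mmol/L Tris-HCl pH 6.8, 1% SDS, 1 mmol/L DTT with 10 s sonication, loaded at 15 µg per lane, and immunoblotted with antiphosphopeptide antibodies to MCM2 Ser40 and Ser53. Cleaved caspase 3 was also probed.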

[14] = biological target: T1, Cell division cycle 7-related protein kinase; assay: Inhibition of human Cdc7 in human A2780 cells assessed as inhibition of Ser53 phosphorylation of Mcm2 protein at 3 uM up to 24 hrs; format: cell-based; in short: as §4
Cytochrome P450 2C8 = Cytochrome P450 2C8 (Homo sapiens, UniProt P10632); assay: Inhibition of human CYP2C8; format: ADME
Cytochrome P450 2C8, sequence (P10632 whole entry): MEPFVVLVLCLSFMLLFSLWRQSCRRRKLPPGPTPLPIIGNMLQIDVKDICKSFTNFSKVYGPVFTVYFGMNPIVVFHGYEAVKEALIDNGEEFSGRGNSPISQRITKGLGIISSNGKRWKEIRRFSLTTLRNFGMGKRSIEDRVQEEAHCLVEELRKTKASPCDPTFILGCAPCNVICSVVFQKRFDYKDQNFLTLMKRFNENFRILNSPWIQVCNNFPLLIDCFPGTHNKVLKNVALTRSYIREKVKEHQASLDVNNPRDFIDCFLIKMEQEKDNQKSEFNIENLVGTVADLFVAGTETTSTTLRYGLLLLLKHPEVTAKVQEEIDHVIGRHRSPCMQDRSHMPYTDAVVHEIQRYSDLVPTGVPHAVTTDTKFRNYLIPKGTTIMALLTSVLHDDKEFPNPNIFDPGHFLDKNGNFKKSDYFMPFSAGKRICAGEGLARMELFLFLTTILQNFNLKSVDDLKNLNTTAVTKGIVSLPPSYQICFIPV

Cytochrome P450 2C9 = Cytochrome P450 2C9 (Homo sapiens, UniProt P11712); assay: Inhibition of human CYP2C9; format: ADME
Cytochrome P450 2D6 = Cytochrome P450 2D6 (Homo sapiens, UniProt P10635); assay: Inhibition of human CYP2D6; format: ADME
A2780 = assay: Antitumor activity against human A2780 cells xenografted in CDI nu/nu mouse assessed as tumor growth inhibition at 60 mg/kg, po administered for 10 days; format: functional; conditions: A2780, 240 h, read-out: TGI
[15] = biological target: Serine/threonine-protein kinase TAO3 (Homo sapiens, UniProt Q9H2K8); assay: Inhibition of TAO3
Serine/threonine-protein kinase TAO3, sequence (Q9H2K8 whole entry): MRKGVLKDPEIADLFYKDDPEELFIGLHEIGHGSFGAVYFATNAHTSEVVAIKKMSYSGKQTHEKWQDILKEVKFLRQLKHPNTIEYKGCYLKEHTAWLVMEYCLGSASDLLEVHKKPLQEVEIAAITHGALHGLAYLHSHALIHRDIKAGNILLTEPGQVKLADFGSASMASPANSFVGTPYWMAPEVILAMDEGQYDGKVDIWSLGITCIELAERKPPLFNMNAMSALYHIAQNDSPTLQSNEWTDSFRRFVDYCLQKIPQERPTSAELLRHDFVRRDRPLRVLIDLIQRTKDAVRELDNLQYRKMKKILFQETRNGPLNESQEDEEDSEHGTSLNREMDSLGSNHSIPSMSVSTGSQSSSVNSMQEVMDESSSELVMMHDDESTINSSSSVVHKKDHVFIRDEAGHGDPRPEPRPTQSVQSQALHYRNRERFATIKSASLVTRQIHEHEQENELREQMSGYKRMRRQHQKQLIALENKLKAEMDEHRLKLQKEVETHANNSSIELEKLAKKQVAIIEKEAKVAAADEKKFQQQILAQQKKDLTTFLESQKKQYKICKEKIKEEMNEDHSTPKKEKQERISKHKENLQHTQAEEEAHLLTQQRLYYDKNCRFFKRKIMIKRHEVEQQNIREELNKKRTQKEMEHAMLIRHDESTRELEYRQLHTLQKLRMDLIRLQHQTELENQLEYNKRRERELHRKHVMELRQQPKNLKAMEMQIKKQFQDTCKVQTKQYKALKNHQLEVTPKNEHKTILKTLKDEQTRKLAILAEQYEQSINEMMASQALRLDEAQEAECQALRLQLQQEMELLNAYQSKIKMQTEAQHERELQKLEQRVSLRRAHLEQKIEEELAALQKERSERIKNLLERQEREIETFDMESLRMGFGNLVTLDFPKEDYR

[16] = Cmax in Wistar rat at 20 mg/kg, po administered as single dose; conditions: in vivo
[17] = Half life in Wistar rat at 20 mg/kg, po administered as single dose; conditions: in vivo
Rattus norvegicus [18] = assay: AUC (0 to infinity) in Wistar rat at 20 mg/kg, po administered as single dose; conditions: in vivo

Inhibitor of nuclear factor kappa-B kinase subunit epsilon, sequence (Q14164 whole entry): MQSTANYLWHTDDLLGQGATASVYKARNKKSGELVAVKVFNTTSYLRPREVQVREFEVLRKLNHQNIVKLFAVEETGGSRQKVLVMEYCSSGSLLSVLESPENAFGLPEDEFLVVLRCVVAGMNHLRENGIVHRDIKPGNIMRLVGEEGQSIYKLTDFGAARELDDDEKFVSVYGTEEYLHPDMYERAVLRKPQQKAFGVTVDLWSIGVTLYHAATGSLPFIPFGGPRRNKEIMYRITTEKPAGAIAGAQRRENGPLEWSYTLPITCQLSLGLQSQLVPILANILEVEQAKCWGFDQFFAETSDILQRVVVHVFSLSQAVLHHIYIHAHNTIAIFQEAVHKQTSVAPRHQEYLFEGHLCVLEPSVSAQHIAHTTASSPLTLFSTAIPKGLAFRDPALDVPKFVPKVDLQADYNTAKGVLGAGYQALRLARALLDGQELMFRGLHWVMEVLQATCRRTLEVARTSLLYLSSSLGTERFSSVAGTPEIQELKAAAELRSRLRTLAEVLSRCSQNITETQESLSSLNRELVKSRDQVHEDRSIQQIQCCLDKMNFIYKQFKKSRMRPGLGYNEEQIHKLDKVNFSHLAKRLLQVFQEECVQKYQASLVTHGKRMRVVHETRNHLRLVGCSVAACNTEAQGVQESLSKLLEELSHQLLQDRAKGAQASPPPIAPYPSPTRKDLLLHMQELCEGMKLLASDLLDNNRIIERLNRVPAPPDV

In the case of Nc1nccc(-c2cc3c([nH]2)[C@@H](CCF)CNC3=O)n1, the IC50 [1] is reported as over 4000 nM, the IC50 [2] is reported as over 4000 nM and the IC50 [3] is reported as over 4000 nM. For the same compound, the remaining at 1 h [4] was 95%, the Cmax [5] was 20.3 µM and the half-life [6] was 1 h. It also gave an AUC (Rattus norvegicus [7]) of 19.9 µM·h, a CL renal [8] of 6.67 mL/min/kg and a Vd [9] of 2.1 L/kg. The Tmax [10] was 0.3 h, the bioavailability [11] was 51% and the IC50 (MCF7) was 1100 nM. The IC50 (COLO 205) was 500 nM, the IC50 (HT-29) was 4100 nM and the IC50 [12] was 600 nM. For the same compound, the IC50 (SW48) was 900 nM, the Activity (HeLa) was 3% and the Activity [13] was “Active”. The Activity [14] was “Active”, the Activity (Cytochrome P450 2C8) was “Not Active” and the Activity (Cytochrome P450 2C9) was “Not Active”. The Activity (Cytochrome P450 2D6) was “Not Active”, the inhibition in vivo at 60 mg/kg (A2780) was 68% and the IC50 [15] was 126 nM. For the same compound, the Cmax [16] was 2 µM, the half-life [17] was 6.2 h and the AUC (Rattus norvegicus [18]) was 18.9 µM·h.
